Experimental data published in ChEMBL document CHEMBL4376883, “Discovery and Optimization of Small Molecules Targeting the Protein-Protein Interaction of Heat Shock Protein 90 (Hsp90) and Cell Division Cycle 37 as Orally Active Inhibitors for the Treatment of Colorectal Cancer” (J Med Chem, 2020).

Assays:
[1] = Distribution coefficient, log D of the compound at pH 7.4 by potentiometric titration method; assay type: physicochemical; settings: octanol/water
Method in brief: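 log D at pH 7.4 measured by potentiometric titration on a Gemini Profiler.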

[2] = Permeability of the compound at pH 7.4 by PAMPA; assay type: ADME; settings: read-out: permeability
Method in brief: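 Permeability coefficient (Pe) was measured at pH 7.4 by double-sink PAMPA.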

[3] = Stability of the compound in mouse plasma assessed as parent compound remaining at 1 uM measured immediately by LC-MS/MS analysis; assay type: ADME, cell-free; settings: read-out: Stability
Method in brief: (§1)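 Compound diluted from 10 mM DMSO stock to 1 μM in mouse or human plasma and held at 37 °C in a water bath. Reactions were stopped with acetonitrile at 0, 10, 30, 60 and 90 min. Parent compound was quantified by LC-MS/MS as % remaining.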

[4] = Stability of the compound in human plasma assessed as parent compound remaining at 1 uM measured immediately by LC-MS/MS analysis; assay type: ADME, cell-free; settings: read-out: Stability; method in brief: as §1
[5] = Stability of the compound in human plasma assessed as parent compound remaining at 1 uM measured after 90 mins by LC-MS/MS analysis; assay type: ADME, cell-free; settings: read-out: Stability; method in brief: as §1
[6] = Half life in mouse liver microsomes at 10 uM preincubated for 5 mins followed by NADPH addition by LC-MS/MS analysis; assay type: ADME, Microsome
Method in brief: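 Compound at 10 µM preincubated 5 min at 37 °C with human or mouse liver microsomes (0.5 mg/mL) in 100 mM phosphate, pH 7.4. Reaction started with 1 mM NADPH, stopped with cold acetonitrile, centrifuged and analysed by LC-MS/MS.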

Glucocorticoid receptor = biological target: T1, Glucocorticoid receptor (Homo sapiens, UniProt P04150); assay: Effect on glucocorticoid receptor in human HCT116 cells at 10 uM measured up to 48 hrs by Western blot analysis; assay type: ADME, cell-based
T1 sequence (P04150 whole entry): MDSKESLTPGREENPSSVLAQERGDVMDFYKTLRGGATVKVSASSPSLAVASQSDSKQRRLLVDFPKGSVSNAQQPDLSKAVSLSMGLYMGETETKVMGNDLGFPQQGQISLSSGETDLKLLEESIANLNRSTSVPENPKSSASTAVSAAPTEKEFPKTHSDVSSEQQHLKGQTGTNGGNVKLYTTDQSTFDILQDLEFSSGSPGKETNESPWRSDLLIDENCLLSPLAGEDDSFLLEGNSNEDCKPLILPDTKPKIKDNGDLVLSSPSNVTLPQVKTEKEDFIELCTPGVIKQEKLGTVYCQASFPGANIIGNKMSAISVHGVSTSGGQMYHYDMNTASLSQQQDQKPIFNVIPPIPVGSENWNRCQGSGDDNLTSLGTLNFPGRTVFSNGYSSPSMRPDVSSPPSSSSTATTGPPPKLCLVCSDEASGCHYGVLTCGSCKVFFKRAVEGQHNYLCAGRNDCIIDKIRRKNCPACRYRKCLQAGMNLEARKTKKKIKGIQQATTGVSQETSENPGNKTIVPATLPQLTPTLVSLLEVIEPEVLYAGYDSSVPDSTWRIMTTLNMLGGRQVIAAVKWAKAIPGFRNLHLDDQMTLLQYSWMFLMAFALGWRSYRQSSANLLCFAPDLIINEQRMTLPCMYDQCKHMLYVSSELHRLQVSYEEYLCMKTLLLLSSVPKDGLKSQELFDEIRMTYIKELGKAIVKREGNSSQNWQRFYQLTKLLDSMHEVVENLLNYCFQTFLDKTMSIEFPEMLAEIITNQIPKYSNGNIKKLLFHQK
Method in brief: (§2)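 HCT116 cells treated with 0, 1, 5 or 10 µM for 24 h, or with 10 µM for 0, 4, 12, 24 or 48 h. Lysates separated by SDS-PAGE and blotted. Membranes blocked in 5% milk, primary antibodies overnight at 4 °C, HRP secondaries, chemiluminescent detection.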

HCT-116 [7] = assay: Effect on HSP90 expression in human HCT116 cells up to 10 uM measured after 24 hrs by Western blot analysis; assay type: cell-based; settings: hct-116, 24 h; method in brief: as §2
HCT-116 [8] = assay: Effect on CDC37 expression in human HCT116 cells up to 10 uM measured after 24 hrs by Western blot analysis; assay type: cell-based; settings: hct-116, 24 h; method in brief: as §2
HCT-116 [9] = assay: Effect on total phosphorylated CDC37 expression in human HCT116 cells at 10 uM measured up to 48 hrs by Western blot analysis; assay type: ADME, cell-based; settings: hct-116, 48 h; method in brief: as §2
[10] = Tmax in plasma of human HCT116 cells xenografted BALB/c mouse at 80 mg/kg, po administered as single dose by LC-MS/MS analysis; assay type: ADME, organism-based
Method in brief: (§3)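 HCT116-xenografted mice (n = 6 per group) received a single oral 80 mg/kg dose. Blood and tumor were sampled at 0 to 24 h. Plasma was obtained by centrifugation at 3000 rpm for 10 min. Samples were stored at −80 °C and quantified by LC-MS/MS.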

[11] = Half life in plasma of human HCT116 cells xenografted BALB/c mouse at 80 mg/kg, po administered as single dose by LC-MS/MS analysis; assay type: ADME, organism-based
Method in brief: (§4)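 Single oral dose of 80 mg/kg given to BALB/c nude mice (n = 6 per group) carrying flank HCT116 xenografts. Blood and tumor were collected at 0, 0.25, 0.5, 1, 2, 4, 8, 12 and 24 h. Blood went into heparinized tubes and was spun at 3000 rpm for 10 min to give plasma. Samples were stored at -80 °C, then drug levels in plasma and tumor were measured by LC-MS/MS.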

[12] = Cmax in plasma of human HCT116 cells xenografted BALB/c mouse at 80 mg/kg, po administered as single dose by LC-MS/MS analysis; assay type: ADME, organism-based; set-up: dose 80 mg/kg, route oral
Method in brief: (§5)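 Tumour-bearing mice (n = 6 per group) given one oral dose of 80 mg/kg. Blood and tumour collected into heparinized tubes at 0, 0.25, 0.5, 1, 2, 4, 8, 12 and 24 h. Plasma obtained by centrifugation at 3000 rpm for 10 min. Samples stored at -80 °C and quantified by LC-MS/MS.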

[13] = AUC (0 to t) in plasma of human HCT116 cells xenografted BALB/c mouse at 80 mg/kg, po administered as single dose by LC-MS/MS analysis; assay type: ADME, organism-based; method in brief: as §5
[14] = AUC (0 to infinity) in plasma of human HCT116 cells xenografted BALB/c mouse at 80 mg/kg, po administered as single dose by LC-MS/MS analysis; assay type: ADME, organism-based; set-up: dose 80 mg/kg, time infinity, route oral; method in brief: as §5
[15] = Apparent volume of distribution during terminal phase in plasma of human HCT116 cells xenografted BALB/c mouse at 80 mg/kg, po administered as single dose by LC-MS/MS analysis; assay type: ADME, organism-based; settings: read-out: Vz/F
Method in brief: (§6)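 Xenograft mice (n = 6 per group) received a single 80 mg/kg oral dose. Plasma and tumour were sampled over 0–24 h into heparinized tubes and analysed by LC-MS/MS.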

[16] = Apparent oral clearance in plasma of human HCT116 cells xenografted BALB/c mouse at 80 mg/kg administered as single dose by LC-MS/MS analysis; assay type: ADME, organism-based; method in brief: as §6
[17] = Half life in tumor of human HCT116 cells xenografted BALB/c mouse at 80 mg/kg, po administered as single dose by LC-MS/MS analysis; assay type: ADME, organism-based, Neoplasm; method in brief: as §4
[18] = MRT in tumor of human HCT116 cells xenografted BALB/c mouse at 80 mg/kg administered as single dose by LC-MS/MS analysis; assay type: ADME, organism-based, Neoplasm; method in brief: as §3

Q: For `Cc1cc(C)c(S(=O)(=O)N(CC(=O)O)c2ccc(Nc3ccnc(N4CCNCC4)n3)cc2)c(C)c1`, which logD [1] is on record?
A: Its logD is 1.93.

Q: What about the Papp [2] of the same compound?
A: The Papp was 104 ×10⁻⁶ cm/s.

Q: And the remaining at 0 min, 1 µM [3]?
A: The remaining at 0 min, 1 µM was 100%.

Q: And the remaining at 0 min, 1 µM [4]?
A: Its remaining at 0 min, 1 µM is 100%.

Q: What about the remaining at 1.5 h, 1 µM [5] of the same compound?
A: Its remaining at 1.5 h, 1 µM is 103%.

Q: And the half-life at 10 µM [6]?
A: The half-life at 10 µM was 1.6 h.

Q: And the Activity (Glucocorticoid receptor)?
A: Its Activity is “Non-Toxic”.

Q: And the Activity (HCT-116 [7])?
A: The Activity was “Non-Toxic”.

Q: And the Activity (HCT-116 [8])?
A: The Activity was “Non-Toxic”.

Q: What about the Activity (HCT-116 [9]) of the same compound?
A: Its Activity is “Non-Toxic”.

Q: What about the Tmax [10] of the same compound?
A: Its Tmax is 0.5 h.

Q: What about the half-life [11] of the same compound?
A: The half-life was 1.46 h.

Q: What about the Cmax [12] of the same compound?
A: The Cmax was 308 µg/mL.

Q: And the AUC(0-t) [13]?
A: The AUC(0-t) was 533 µg·h/mL.

Q: What about the AUC(0-inf) [14] of the same compound?
A: Its AUC(0-inf) is 536 µg·h/mL.

Q: What about the Vd/F [15] of the same compound?
A: The Vd/F was 0.392 L/kg.

Q: What about the CL/F [16] of the same compound?
A: Its CL/F is 3.11 mL/min/kg.

Q: And the half-life [17]?
A: Its half-life is 4.66 h.

Q: And the MRT [18]?
A: The MRT was 6.02 h.
